TRPC6 activator = activates the mouse TRPC6 cation channel; Q61143; HEK293-TRPC6 membrane potential dye fluorescence; hits give high values; B-score at 10 µM; hit rate 0.13% among 310,000;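 active = B-score of the integrated fluorescence ratio above library mean plus 3 SD, and starting fluorescence ratio within library mean plus 5 SD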;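 also: higher score means more depolarization so channel activation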
TRPC6 inhibitor = inhibitors of mouse TRPC6 channel; Q61143; HEK293-TRPC6, membrane potential dye, ACh-evoked depolarization; hits give low values; B-score at 10 µM; hit rate 1.1% among 310,000;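 active = B-score under library mean minus 3 SD, initial fluorescence not abnormally high, positive integrated signal ratio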;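 also: B-score derived from integrated fluorescence ratio over the kinetic read; more negative B-score means stronger inhibition of depolarization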
TRPC4 inh = inhibitors of mouse TRPC4 channel. AID 2247. Q9QUQ5. HEK293 TRPC4beta/mu-opioid, DAMGO-evoked Fluo4 calcium flux; hits give low values. hit rate 0.39% among 300,000. B-score at 10 µM;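 active = B-score over 3 SD under the library average, no early fluorescence shift, positive overall ratio signal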
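Material: HEK293 cells with stable TRPC4beta plus mu-opioid receptor expression; probe or stimulus: DAMGO in two steps, submaximal then maximal; technique: Fluo4 calcium fluorescence by kinetic imaging, 5 s 1 Hz baseline; measure: integrated fluorescence ratio relative to baseline, converted to per-well B score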
TRPC4 act = TRPC4 (mouse) channel activation; Q9QUQ5; HEK293 TRPC4beta/mu-opioid, Fluo4 calcium fluorescence; hits give high values; B-score at 10 µM; hit rate 0.49% among 310,000; AID 2237;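 active = B-score above 5 SD of library B-scores, and initial fluorescence ratio not above library mean plus 5 SD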;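 also: positive B-score marks a calcium rise read as TRPC4 activation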
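Technique: kinetic Fluo4 calcium fluorescence; Test system: TRPC4beta and mu-opioid receptor HEK293 stable cells; Measure: B-scored integrated calcium fluorescence ratio; Benchmarks: low control buffer alone, high control maximal DAMGO; Schedule: 45 min room-temperature Fluo4 loading, 110 s read.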
TRPC4 potent = TRPC4 (mouse) allosteric potentiation; B-score at 10 µM; HEK293 TRPC4beta/mu-opioid, DAMGO EC20, Fluo-4 Ca2+ flux; hits give high values; Q9QUQ5; hit rate 0.42% among 310,000; AID 2227;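 active = B-score of calcium response area above 5 SD of library B-scores, with initial fluorescence ratio within 5 SD of library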;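 also: B-score of integrated fluorescence ratio over time as area under calcium response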
TRPC4 sel inh 2 = mouse TRPC4 off-target activity of TRPC6 inhibitors, second screen. HEK293 TRPC4/MOR, membrane potential dye fluorescence; channel activated by saturating DAMGO dose. inhibition, % at 10 µM. shares compounds with TRPC6 inhibitor. hit rate 42% among 920;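 active = compounds whose fluorescence signal differed from control wells by over 3 SD, either direction, in both duplicate plates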
TRPC4 spec = tests whether TRPC6 inhibitors also affect mouse TRPC4 | shares compounds with TRPC6 inhibitor | HEK293 TRPC4/mu-opioid, membrane potential fluorescence | activity change, negative = inhibition, % at 10 µM | hit rate 61% among 920;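 active = rise or fall in signal beyond 3 SD of buffer-only wells in both replicate plates, either sign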;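 also: integrated kinetic ratio of fluorescence range over baseline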
HEK293 MPD ctr 2-1 = parental HEK293 nonspecific activity of TRPC6 inhibitors, second screen; shares compounds with TRPC6 inhibitor; parental HEK293 membrane potential dye fluorescence; maximal acetylcholine challenge after compound addition; signal change vs control, % at 10 µM; hit rate 31% among 920; AID 2779;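 active = membrane potential signal moving either way by over 3 SD of the maximum-effect control, in both duplicate plates, meaning non-specific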
HEK293 MPD ctr-1 = counter-screen for TRPC6 inhibitors: effect in parental HEK293 cells; AID 2780; hit rate 60% among 920; shares compounds with TRPC6 inhibitor; parental HEK293 membrane potential dye fluorescence; membrane potential signal change, % at 10 µM;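 active = membrane potential signal shifting up or down by more than 3 SD of buffer-only wells, on both duplicate plates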
HEK293 MPD ctr-2 = checks TRPC6 modulator effects in parental HEK293 cells | shares compounds with TRPC6 inhibitor | membrane potential dye fluorescence | membrane potential signal change, % at 10 µM | hit rate 51% among 2,400 | AID 488924;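 active = membrane potential signal moves up or down beyond 5 SD from buffer-only wells, on both duplicate plates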
HEK293 MPD ctr 2-2 = parental HEK293 nonspecific activity of TRPC6 modulators, second screen | shares compounds with TRPC6 inhibitor | membrane potential dye fluorescence; after compound, maximal acetylcholine stimulation | inhibition, % at 10 µM | hit rate 14% among 2,400;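 active = membrane potential signal drops by more than 5 SD from the mean control signal, in both duplicate plates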;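 also: plate controls were acetylcholine ECmax control wells for no effect and buffer only wells for full effect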
TRPC4/MOR mod = mouse TRPC4 off-target activity of TRPC6 modulators | AID 488927 | percent change from control (negative = decrease, positive = increase), % at 10 µM | shares compounds with TRPC6 inhibitor | hit rate 69% among 2,400 | HEK293 TRPC4/mu-opioid, membrane potential fluorescence;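 active = membrane potential signal moved up or down beyond 5 SD of buffer control wells, in both duplicate plates, actives on both sides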;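 also: plate controls were assay buffer wells for no effect and DAMGO maximal-effect wells for full effect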
TRPC4/MOR inh 2 = second check of whether TRPC6 modulators also affect mouse TRPC4. shares compounds with TRPC6 inhibitor. HEK293 TRPC4/mu-opioid, membrane potential dye fluorescence; stimulated with maximal-effect DAMGO. inhibition, % at 10 µM. hit rate 55% among 2,400. AID 488928;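 active = drop in membrane potential signal beyond 5 SD of the control wells in both duplicate plates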;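 also: TRPC4 counter screen for TRPC6 hits run under conditions tuned for TRPC6 not TRPC4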
TRPC6 block conf = confirmation of mouse TRPC6 inhibitors; shares compounds with TRPC6 inhibitor; HEK293-TRPC6, membrane potential dye, ACh-evoked depolarization; inhibition, % at 10 µM; hit rate 43% among 3,300; AID 488960;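 active = fluorescence ratio falls more than 5 SD below the full-stimulation control mean, in both duplicate runs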;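 also: integrated fluorescence ratio of peak minus minimum over baseline after agonist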
TRPC6 act confirm = confirmation of mouse TRPC6 activators. shares compounds with TRPC6 inhibitor. HEK293-TRPC6 membrane potential dye fluorescence, FDSS. activation, % at 10 µM. hit rate 11% among 2,800;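 active = ratio signal rise beyond 5 SD above unstimulated control wells' mean, seen in both duplicate runs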;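 also: plate controls were buffer EC0 wells for no effect and acetylcholine ECmax response for full effect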
Active calls of the source: *; i = inactive; . = no result shown; + = active, no number. This is a sample that favours compounds with a hit; in the whole collection about 2.3% have one here.

SMILES	TRPC6 activator	TRPC6 inhibitor	TRPC4 inh	TRPC4 act	TRPC4 potent	HEK293 MPD ctr-2	HEK293 MPD ctr 2-2	TRPC4/MOR mod	TRPC4/MOR inh 2	TRPC6 block conf	TRPC6 act confirm	others
CCc1ccc(CNC(=O)C2CCN(S(=O)(=O)N3CC(C)CC(C)C3)CC2)cc1 (stereo not drawn)	i	i	i	i	i	.	.	.	.	.	.
CCOC(=O)c1sc(NC(=O)c2cc(-c3ccc(C)cc3)nc3ccccc23)c(C#N)c1C	i	i	i	i	i	.	.	.	.	.	.
CCCN1C(=S)SC(C)(C)C1/[N+]([O-])=C/c1cccnc1 (stereo not drawn)	i	i	i	i	i	.	.	.	.	.	.
CCC(C(=O)NC1CCCCCC1)c1ccccc1 (stereo not drawn)	i	i	i	i	i	.	.	.	.	.	.
Cc1ccc(C)c(N2CCN(CCCNC(=O)Cn3cc4c(n3)CCC(C)C4)CC2)c1 (stereo not drawn)	14*	i	i	i	i	94%*	i	16%*	62%*	i	i
CCOC(=O)c1c(NC(=O)COC(=O)c2cc(OC)c(OC)cc2[N+](=O)[O-])sc(C)c1C	i	-5.1*	i	i	i	i	i	i	40%*	i	i
CC(C)(C)CN1CCNC(=O)C1CC(=O)NCCN1CCCc2ccccc21 (stereo not drawn)	i	i	i	i	i	.	.	.	.	.	.
Cc1cc(C)c2sc(N(CCCN(C)C)C(=O)c3ccc(S(=O)(=O)N4CCc5ccccc5C4)cc3)nc2c1	i	i	i	i	i	.	.	.	.	.	.
CCN=C1S/C(=C/c2ccc(-c3ccc(F)cc3)o2)C(=O)N1CC	i	i	i	i	i	.	.	.	.	.	.
Cn1c(=O)c2ncn(CC(=O)N=Nc3c(O)[nH]c4ccccc34)c2n(C)c1=O	i	i	i	i	i	.	.	.	.	.	.
CCOC(=O)C(Cc1ccccc1)NC(=O)CCc1nnc2ccc(N3CCCC3)nn12 (stereo not drawn)	i	i	i	i	i	.	.	.	.	.	.
O/C(=C\c1ccc2ccccc2n1)c1ccncc1	46*	i	i	66*	i	+	+	186%*	48%*	.	314%*
O=c1c2ccccc2oc2cc(OCc3ccc(F)cc3)cc(O)c12	i	i	i	i	i	.	.	.	.	.	.
O=C(NCCCN1CCCC1=O)c1ccc(S(=O)(=O)Nc2ccccc2F)cc1	i	i	i	i	i	.	.	.	.	.	.
Cc1cccn2c(=O)c3cc(C(=O)NCCN4CCOCC4)c(=N)n(CCc4ccccc4)c3nc12	i	-5.5*	i	i	i	i	104%*	i	52%*	i	i
O=C(c1ccc([N+](=O)[O-])cc1)N(Cc1ccccc1)c1ccccn1	i	-5.7*	i	i	i	144%*	i	38%*	i	i	.
CN(NS(=O)(=O)c1ccc(Cl)cc1)c1nc(C(F)(F)F)nc2ccccc12	i	-5.6*	i	i	i	i	i	i	i	i	i
Cc1cnc(C(=O)N2CCCC(C(=O)c3ccc(Cl)cc3C)C2)cn1 (stereo not drawn)	i	-5.3*	i	i	i	i	i	14%*	i	46%*	.
Cc1cccn2c(=O)nc(SCC(=O)NC3CCCC3)nc12	i	i	i	i	i	.	.	.	.	.	.
O=C(NCC(=O)N1CCOCC1)c1ccccc1	i	i	i	i	i	.	.	.	.	.	.
COC(=O)c1ccc(C(=S)N2CCCCC2)cc1	i	i	i	i	i	.	.	.	.	.	.
CCOC(=O)N1CCN(C(=O)c2cccc(S(=O)(=O)Nc3ccc(Br)cc3)c2)CC1	i	-9*	i	i	i	.	.	.	.	i	.	TRPC4 sel inh 2=i;TRPC4 spec=i;HEK293 MPD ctr 2-1=252%*;HEK293 MPD ctr-1=i
Cc1cc(C)n(-c2nc(NCCCN(C)C)c3c4c(sc3n2)CCCC4)n1	i	-7.1*	i	i	i	.	.	.	.	57%*	i	TRPC4 sel inh 2=66%*;TRPC4 spec=i;HEK293 MPD ctr 2-1=i;HEK293 MPD ctr-1=i
CN1C2CCC1CC(OC(c1ccccc1)c1ccccc1)C2 (stereo not drawn)	i	-7.1*	i	i	i	.	.	.	.	69%*	.	TRPC4 sel inh 2=68%*;TRPC4 spec=19%*;HEK293 MPD ctr 2-1=i;HEK293 MPD ctr-1=14%*
Cc1ccc(-c2cn(-c3ccc(OC(F)F)cc3)c3[n+]2CCCCC3)cc1	i	i	i	i	i	.	.	.	.	.	.
NC(=NCCc1c[nH]c2ccccc12)NC(=O)c1ccc(F)cc1	i	-6.5*	i	i	i	i	i	i	54%*	44%*	i
CCOc1ccc(N(CC(=O)NCCc2ccccc2)C(=O)c2csnn2)cc1	i	i	i	i	i	.	.	.	.	.	.
CCCCCNc1nc2sc3c(c2c(=O)n1-c1cccc(Cl)c1)CCN(C)C3	i	-5.5*	i	i	i	i	i	i	68%*	45%*	i
O=C(NC(=S)Nc1ccccn1)c1cccc([N+](=O)[O-])c1	i	i	i	i	i	.	.	.	.	.	.
Cc1cccn2cc(-c3c[nH]c4ccccc34)nc12	i	-6.7*	-6*	i	i	-113%*	i	-28%*	70%*	68%*	i

Bioassay records deposited in PubChem BioAssay by Johns Hopkins Ion Channel Center.
